# Test results taken from PMC2819552 (Biochimica et biophysica acta, 2009).
# Several values for one entry are separate records, joined by “and”; a condition that tells them apart may be missing. Equal entries are not always repeated. Where two headings read alike, the source gives them in different places.
# Columns and labels:
# [1] = tested on: H. anomala cells (alternative oxidase pathway); experiment: Induction of cyanide-resistant respiration in H. anomala cells; format: cell-based, Hansenula (Pichia) anomala; conditions: 10 μM inhibitor, cells shaken aerobically at 30°C for 2 hours; None = 0.181
# [2] = tested on: cytochrome b in H. anomala mitochondria; experiment: Reduction of cytochrome b in H. anomala mitochondria; format: biochemical, Hansenula (Pichia) anomala
# H. anomala mitochondria = experiment: Superoxide anion generation in H. anomala mitochondria; format: biochemical, Hansenula (Pichia) anomala
# How it was run: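 Pre-incubated at 30°C in a chemiluminescence reader, then succinate added and inhibitors added in sequence. Read-out was the chemiluminescence peak-height increase sensitive to 0.5 µM superoxide dismutase.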
# rat liver mitochondria = experiment: Succinate-dependent O2 uptake activity in rat liver mitochondria; format: biochemical
# [3] = target: purified bovine cytochrome bc1 complex (Bos taurus, UniProt P00157+P13272); experiment: Cytochrome reduction by DBH2 in purified bovine cytochrome bc1 complex; format: biochemical
# [4] = target: T1, Rieske iron-sulfur protein of Rb. capsulatus cytochrome bc1 complex (Rhodobacter capsulatus, UniProt D5ANZ2+D5ANZ3); experiment: EPR spectra of the reduced Rieske iron-sulfur protein in chromatophore membranes; format: binding; conditions: 10 to 30 μM inhibitor, ascorbate-reduced chromatophore membranes, 20 K
# T1 sequence (D5ANZ3 1-437): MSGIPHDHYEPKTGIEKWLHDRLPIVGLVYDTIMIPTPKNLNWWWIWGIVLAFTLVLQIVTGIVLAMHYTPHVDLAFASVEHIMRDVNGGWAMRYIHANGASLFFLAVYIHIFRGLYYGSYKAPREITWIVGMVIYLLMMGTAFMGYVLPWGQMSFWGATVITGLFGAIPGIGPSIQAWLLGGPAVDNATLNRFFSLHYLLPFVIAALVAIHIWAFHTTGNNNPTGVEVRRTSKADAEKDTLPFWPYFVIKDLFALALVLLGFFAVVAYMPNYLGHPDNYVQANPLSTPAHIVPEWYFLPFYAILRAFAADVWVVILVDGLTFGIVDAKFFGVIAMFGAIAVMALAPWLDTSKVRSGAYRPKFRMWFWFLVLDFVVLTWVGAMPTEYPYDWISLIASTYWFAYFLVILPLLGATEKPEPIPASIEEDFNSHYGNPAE
# T1 sequence (D5ANZ2 1-191): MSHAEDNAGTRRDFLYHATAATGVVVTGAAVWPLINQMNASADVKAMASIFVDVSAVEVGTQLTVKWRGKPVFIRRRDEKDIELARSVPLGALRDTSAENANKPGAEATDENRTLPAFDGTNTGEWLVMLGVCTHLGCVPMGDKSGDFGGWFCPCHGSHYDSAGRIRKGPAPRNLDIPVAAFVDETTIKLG
# T1 sequence (D5ANZ4 22-279 partner): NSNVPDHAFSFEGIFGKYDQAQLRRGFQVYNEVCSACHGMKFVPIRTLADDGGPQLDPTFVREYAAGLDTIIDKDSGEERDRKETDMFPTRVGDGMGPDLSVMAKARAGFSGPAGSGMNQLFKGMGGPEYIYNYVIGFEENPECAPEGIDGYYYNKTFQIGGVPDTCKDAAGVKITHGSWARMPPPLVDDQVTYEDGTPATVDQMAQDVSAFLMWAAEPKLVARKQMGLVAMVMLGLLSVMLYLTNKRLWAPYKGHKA
# [5] = target: T2, Rb. capsulatus cytochrome bc1 complex (Rhodobacter capsulatus, UniProt D5ANZ2+D5ANZ3); format: biochemical; conditions: for Inhibition of re-reduction of cytochromes c (Qo site forward reaction): pH 7.0, Eh 100 mV
# T2 sequence (D5ANZ3 1-437): T1 sequence (D5ANZ3 1-437)
# T2 sequence (D5ANZ2 1-191): T1 sequence (D5ANZ2 1-191)
# T2 sequence (D5ANZ4 22-279 partner): T1 sequence (D5ANZ4 22-279 partner)
# How it was run: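 Rb. capsulatus chromatophores normalised to reaction centre (0.28 µM), with redox mediators and 2.5 µM valinomycin. Qo forward: 50 mM MOPS pH 7.0, 100 mM KCl, Eh 100 mV. Qi reverse: 50 mM glycine-NaOH pH 9.5, 100 mM KCl, 10 µM myxothiazol, Eh 125 mV.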
# [6] = 10 μM inhibitor added after 15 mM succinate
# [7] = 10 μM inhibitor added after 15 mM succinate + 10 μM antimycin A3
# [8] = 10 μM antimycin A3 added after 15 mM succinate + 10 μM ascochlorin
compound,measurement,setting,value
"CCCCCCCCCC1=C(O)C(=O)c2scnc2C1=O [NHDBT, nonylhydroxydioxobenzothiazole]",CN−-resistant O2 uptake activity,[1],0.225 nmol O2/min/mg wet cells
CO/C(=C/C(N)=O)[C@H](C)[C@H](/C=C/c1csc(-c2csc([C@@H](C)/C=C/C=C/C(C)C)n2)n1)OC [Myxothiazol],CN−-resistant O2 uptake activity,[1],0.375 nmol O2/min/mg wet cells
same,ΔA 560–575 × 10^2 (cytochrome b reduction),[2]; [6],1.16
same,ΔA 560–575 × 10^2 (cytochrome b reduction),[2]; [7],1.03
same,Chemiluminescence Intensity (superoxide anion generation),H. anomala mitochondria; [7],5.4 10^5 counts/min
O=C1C(O)=C([C@H]2CC[C@H](c3ccc(Cl)cc3)CC2)C(=O)c2ccccc21 [Atovaquone],CN−-resistant O2 uptake activity,[1],0.202 nmol O2/min/mg wet cells
CC(=CCc1c(O)cc(C)c(C=O)c1O)CCC1(C)C(C)CCC(=O)C1C (centres unmarked) [LL-Z1272 ε],Inhibition relative to that seen using ascochlorin,rat liver mitochondria,about 1/300
CCCCCC[C@H]1C(=O)O[C@H](C)[C@H](NC(=O)c2cccc(NC=O)c2O)C(=O)O[C@@H](C)[C@@H]1OC(=O)CC(C)C [antimycin A],Extent of rapid reduction of cytochrome bL,"[3]; 3 μM bovine bc1, 30 μM antimycin A, DBH2 25 μM",about 20%
same,Level of cytochrome b reduction after reoxidation,"[3]; 30 μM antimycin A, within a few minutes",about 10%
CC(/C=C/[C@@]1(C)[C@H](C)CCC(=O)[C@@H]1C)=C\Cc1c(O)c(Cl)c(C)c(C=O)c1O [Ascochlorin],CN−-resistant O2 uptake activity,[1],7.42 nmol O2/min/mg wet cells
same,Effect on the Rieske ISP gx EPR transition,[4],changes the gx transition
same,ΔA 560–575 × 10^2 (cytochrome b reduction),[2]; [6],0.92
same,ΔA 560–575 × 10^2 (cytochrome b reduction),[2]; [7],0.85
same,Inhibition of re-reduction of cytochromes c (Qo site forward reaction),[5]; 1 μM,partially
same,Inhibition of re-reduction of cytochromes c (Qo site forward reaction),[5]; 10 μM,fully
same,Inhibition of Qi site-mediated cytochrome b reduction (reverse reaction),"[5]; 1 or 10 μM, 10 μM myxothiazol, pH 9.5, Eh 125 mV",completely inhibited
same,Extent of rapid reduction of cytochrome c1,"[3]; 3 μM bovine bc1, 31 μM ascochlorin, DBH2 25 μM, by the first spectrum",about 20%
same,Rapid reduction of cytochrome bH and c1,"[3]; ascochlorin and antimycin both present, 240 μM ascochlorin",about half
same,Further decrease of the extent of the fast reactions,"[3]; ascochlorin increased from 31 to 360 μM, compared to Fig. 4C",about a factor of two
same,Chemiluminescence Intensity (superoxide anion generation),H. anomala mitochondria; [6],2.6 10^5 counts/min
same,Chemiluminescence Intensity (superoxide anion generation),H. anomala mitochondria; [7],4.6 10^5 counts/min
Funiculosin,CN−-resistant O2 uptake activity,[1],3.12 nmol O2/min/mg wet cells
CCCC[C@H]1C(=O)O[C@H](C)[C@H](NC(=O)c2cccc(NC=O)c2O)C(=O)O[C@@H](C)[C@@H]1OC(=O)CC(C)C [Antimycin A3],CN−-resistant O2 uptake activity,[1],7.77 nmol O2/min/mg wet cells
same,ΔA 560–575 × 10^2 (cytochrome b reduction),[2]; [8],0.94
same,ΔA 560–575 × 10^2 (cytochrome b reduction),[2]; 10 μM antimycin A3 added after 15 mM succinate + 10 μM myxothiazol,1.08
same,ΔA 560–575 × 10^2 (cytochrome b reduction),[2]; [6],1.27 and 1.28
same,Chemiluminescence Intensity (superoxide anion generation),H. anomala mitochondria; [8],3.6 10^5 counts/min
same,Chemiluminescence Intensity (superoxide anion generation),H. anomala mitochondria; [6],8.8 10^5 counts/min and 9.1 10^5 counts/min
C/C=C(C)/C=C/C=C/[C@H](OC)[C@@H](C)[C@@H](OC)[C@@H](C)CCc1oc2c(O)c(OC)cc(OC)c2c(=O)c1C [Stigmatellin],CN−-resistant O2 uptake activity,[1],0.433 nmol O2/min/mg wet cells
